Only some compounds are listed: those with a hit (about 3.3% of all), similar ones and a draw of the others.
SENP1 FRET inh: SENP1 (human) catalytic domain inhibition | recombinant SENP1 catalytic domain, CyPet-SUMO1-YPet FRET cleavage | hit rate 0.21% among 360,000 | inhibition, % at 10 µM;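 active = inhibition at least 30% at 10 µM, raw YFP signal under a set limit, fluorescence ratio 0.5 to 1.5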
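System: Recombinant human SENP1 catalytic domain, His6-tagged | Incubation: Enzyme reaction for 50 min at room temperature, dark | Medium: Tris pH 8 with BME, BSA, NP40 and catalase | Also added: 25 nM SUMO1 FRET substrate | Compound: 10 µM single point, 0.5% DMSO | Measured by: FRET fluorescence in CFP and YFP emission channels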
SENP6 block: blocks the human protease SENP6; Q9GZR1; Recombinant SENP6 catalytic domain, aminoluciferin luminescence; inhibition, % at 10 µM; hit rate 1.8% among 330,000;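 active = inhibition above about 50% at the single tested dose, limit read from the data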
SENP8 block-1: inhibitors of human SENP8 protease | recombinant SENP8, Nedd8 substrate fluorescence | inhibition, % at 20 µM | hit rate 0.64% among 360,000 | AID 602440; in the data active = inhibition mostly above about 40%, no sharp cut-off; inactive = mostly below about 27%
CendR NRP1 mod: NRP-1/CendR interaction modulation | O14786 | FAM-RPARPAR peptide binding to NRP-1, fluorescence polarization | inhibition, % at 25 µM | hit rate 0.85% among 360,000 | AID 602438;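 active = inhibition or corrected inhibition above about 18%, plus a signal ratio from 0.5 to 1.5, limit read from the data, passing the limit was not always enough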
Target sequence (O14786 whole entry, looked up): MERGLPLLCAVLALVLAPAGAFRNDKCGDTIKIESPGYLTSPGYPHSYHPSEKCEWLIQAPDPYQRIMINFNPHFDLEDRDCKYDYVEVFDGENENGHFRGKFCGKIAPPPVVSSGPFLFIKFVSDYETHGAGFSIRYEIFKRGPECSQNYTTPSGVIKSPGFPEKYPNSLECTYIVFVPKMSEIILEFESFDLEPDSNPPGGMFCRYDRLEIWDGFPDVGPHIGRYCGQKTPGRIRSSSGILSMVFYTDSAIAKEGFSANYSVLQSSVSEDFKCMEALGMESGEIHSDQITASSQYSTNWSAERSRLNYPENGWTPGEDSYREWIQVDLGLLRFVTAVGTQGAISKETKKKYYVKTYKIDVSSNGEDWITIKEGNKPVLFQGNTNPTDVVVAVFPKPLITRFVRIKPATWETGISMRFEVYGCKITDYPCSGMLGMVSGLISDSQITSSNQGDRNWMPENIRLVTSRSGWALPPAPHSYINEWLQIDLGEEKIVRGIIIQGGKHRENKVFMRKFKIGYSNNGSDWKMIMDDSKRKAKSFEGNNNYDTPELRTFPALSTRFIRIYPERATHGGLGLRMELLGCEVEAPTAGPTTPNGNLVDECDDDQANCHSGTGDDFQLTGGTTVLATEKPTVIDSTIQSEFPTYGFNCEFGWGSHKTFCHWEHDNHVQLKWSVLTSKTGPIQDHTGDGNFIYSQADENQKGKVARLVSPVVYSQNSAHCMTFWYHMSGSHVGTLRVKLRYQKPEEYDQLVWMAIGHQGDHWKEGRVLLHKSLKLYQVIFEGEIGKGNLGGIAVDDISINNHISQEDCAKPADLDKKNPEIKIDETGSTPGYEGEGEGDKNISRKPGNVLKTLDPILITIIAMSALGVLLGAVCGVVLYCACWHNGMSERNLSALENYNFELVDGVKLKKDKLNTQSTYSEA
SENP7 block: inhibitors of human SENP7 protease; hit rate 1.5% among 330,000; inhibition, % at 5 µM; AID 434973; recombinant SENP7, Z-RLRGG-aminoluciferin luminescence, 40 min; Q9BQF6;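 active = inhibition above about 50% at the single test dose, limit read from the data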
SENP8 block-2: blocks the human protease SENP8; Q96LD8; purified SENP8, Z-RLRGG-aminoluciferin cleavage, luminescence; inhibition, % at 10 µM; hit rate 1.2% among 330,000; AID 2540; in the data active = inhibition above about 50%
A number is an active result; - = inactive; . = not tested or not shown; ! = a repeat was not active.

SMILES	SENP1 FRET inh	SENP6 block	SENP8 block-1	CendR NRP1 mod	SENP7 block	SENP8 block-2
Cc1nn(C)c2c1NC(=O)CS2	-	.	-	-	.	.
N#C/C(=C\c1ccccc1O)C(=O)Nc1cccnc1	-	77	-	-	75	51
Cc1ccc(NNS(=O)(=O)c2ccc(C)cc2)cc1	-	-	-	28	-	-
CC(C)CN(C(=O)COC(=O)C1c2ccccc2Oc2ccccc21)C1CCS(=O)(=O)C1 (stereo unspecified)	-	-	-	23.8	-	-
CN(c1ccc(C(=O)NCCSC(C)(C)C)cc1)S(C)(=O)=O	-	-	-	-	-	-
Cc1cccc(Oc2cc([N+](=O)[O-])cc3c2C(=O)Nc2ccccc2O3)c1	-	-	-	-	-	-
Cc1c(CC(=O)O)c(=O)oc2cc3occ(-c4ccccc4)c3cc12	-	-	-	43.5	-	-
CCCCC(=O)Nc1cc(OC)c(NC(=S)Nc2ccc(OC)cc2)cc1OC	-	.	-	-	.	.
O=c1oc2c(CN3CCCCC3)c(O)ccc2cc1-c1nc2ccccc2[nH]1	-	.	-	-	.	.
Cc1cc2c(cc1C)-n1nnnc1C(N(C)CCc1ccccc1)C(=O)N2 (stereo unspecified)	-	.	-	-	.	.
CCCn1c(SC(C)C(=O)NC2CC2)nnc1-c1ccncc1 (stereo unspecified)	-	-	-	-	-	-
COc1cc(CCC(N)c2cccc(O)c2)cc(OC)c1OC (stereo unspecified)	-	.	-	25.9	.	.
COC(=O)c1cc2c(C)nn(-c3ccccc3)c2s1	-	-	-	31	-	-
O=C1NC[C@H](CCCCN2CCN(CCc3ccccc3)C(=O)C2=O)N(CCc2ccccc2)C1=O	-	.	-	-	.	.
O=S1(=O)CCOC[C@H](Cc2ccccc2)N1Cc1cccc(Cl)c1	-	-	-	-	-	-
CCOC(=O)C1=CCN(S(=O)(=O)c2ccccc2Br)C1c1ccccc1 (stereo unspecified)	-	.	-	25.2	.	.
Cc1cc(-c2csc(NC(=O)c3ccc(=O)n(C)n3)n2)c(C)n1CC1CCCO1 (stereo unspecified)	-	-	43	-	-	-
CC(=O)c1cc2c(cc1C)CCCC2(C)C	-	.	-	-	.	.
O=C(Nc1ccc(C(F)(F)F)cc1)c1cc(S(=O)(=O)NCC2COc3ccccc3O2)ccc1F (stereo unspecified)	-	-	-	82	-	-
C=CCN1c2ccccc2[C@]23C[C@@H](C(=O)OC)N(C(=O)C4CCC4)C2=NC(C(=O)OC)=C(C(=O)OC)[C@H]13	-	-	-	25.4	-	-
CC(=O)Nc1ccc(-c2cn3c(n2)SCC3)cc1	-	-	-	-	-	-
CCc1nnc(SCc2ccc(C(=O)OC)o2)n1N	-	-	-	38.2	-	-
N#Cc1ccc(COC(=O)c2cnc(Cl)c(Cl)c2)cc1	-	-	-	25	-	-
C[C@@]12CCC=C[C@H]1[C@H](c1ccc(C(F)(F)F)cc1)N(Cc1ccccc1)C2=O	-	-	-	26.4	-	-
CCS(=O)(=O)c1ccc(C=NNc2nc3ccccc3o2)cc1	-	.	-	18.3	.	.
SMILES	SENP1 FRET inh	SENP6 block	SENP8 block-1	CendR NRP1 mod	SENP7 block	SENP8 block-2
O=C1c2ccccc2C(=O)C1(O)O	.	57.0	.	.	-	62.1
Cc1ccc(NC(=O)c2ccccc2[N+](=O)[O-])nc1	-	-	-	29.8	-	-
O=C(c1ccc(-c2cccc(C(F)(F)F)c2)o1)N1CCN(c2ccccc2O)CC1	-	-	-	-	-	-
C=CCn1c(O)c(N=Nc2ccccc2[N+](=O)[O-])c2ccccc21	-	.	46	-	.	.
O=C1OC(CC(=O)N(Cc2nnc(-c3ccc(Cl)cc3)o2)C2CC2)c2ccccc21 (stereo unspecified)	-	-	-	-	-	-
COc1ccc(C(=O)CNc2ccc3ccccc3c2)cc1	-	-	-	-	-	-
CCOC(=O)c1cc(CC)sc1NC(=O)Cc1ccsc1	-	-	-	22.3	-	-
CCOC(=O)C1=CCN(S(=O)(=O)c2ccc(C)cc2)C1c1ccc(C(C)C)cc1 (stereo unspecified)	-	.	-	27.6	.	.
Cn1c(NCCc2ccncc2)nc2cc(-c3ccccc3)sc2c1=O	-	.	-	-	.	.
O=C(Nc1c(Cl)cc2c(c1Cl)Cc1cc([N+](=O)[O-])ccc1-2)C(Cl)Cl	-	.	-	-	.	.
O=C(Nc1ccc(OC(F)(F)F)cc1)c1ccc2ccccc2n1	-	-	-	-	-	-
CCCc1c(-c2ccc(F)cc2)ncn1Cc1ccccc1OC	-	.	-	22	.	.
COC(=O)c1ccccc1NC1=C/C(=N\S(=O)(=O)c2ccc(C(=O)O)cc2)c2ccccc2C1=O	-	73	-	-	-	90
CC(C)NC(=O)C1Cc2c(-c3ccc(Cl)cc3)ccnc2O1 (stereo unspecified)	-	.	-	-	.	.
C[C@H](NC(=O)c1ccccc1)C(=O)N1CCN(Cc2ccc3c(c2)OCO3)CC1	-	-	-	-	-	-
CNC(=O)C[C@H]1C(=O)N(c2ccccc2)C[C@@H]1CSC	-	.	-	-	.	.
O=C1CCCN1CCc1cccc2ccccc12	-	.	-	23.4	.	.
CC(=O)[C@H]1[C@H](c2cccc(Cl)c2)C(C#N)(C#N)[C@@H]2c3ccccc3C=CN21	.	66.9	.	.	-	-
N#Cc1c(NC(=O)/C=C/c2ccco2)sc2c1CCCC2	-	.	-	-	.	.
COc1cc(/C=N/NC(=O)C(=O)NCC2CCCO2)ccc1O (stereo unspecified)	-	-	-	38.8	-	-
Cc1ccc(S(=O)(=O)N(C)CC(=O)N(C)CCOc2ccccc2)cc1	-	.	-	-	.	.
Oc1c(CN2CCOCC2)cc(CN2CCOCC2)c(O)c1O	-	.	52	-	.	.
CCCSc1nc2c(cnn2-c2ccccc2)c(=O)n1N	-	-	-	-	-	-
Cc1ccccc1Nc1nc(N)nc(COC(=O)CC2CC3CCC2C3)n1 (stereo unspecified)	-	-	-	27	-	-
COc1ccccc1C(O)c1ncc(-c2cccc(C(F)(F)F)c2)[nH]1 (stereo unspecified)	-	.	-	-	.	.
C[C@@]12C(=O)N(c3ccc(C(F)(F)F)cc3)C(=O)N1[C@@H]1c3ccccc3OC[C@@H]1[C@H]2c1ccccc1	-	-	-	27.6	-	-
COc1ccc(CCNC(=O)c2ccc(N(C)S(=O)(=O)c3ccc(C)cc3)cc2)cc1	-	-	-	21	-	-

Screening results: PubChem, Sanford-Burnham Center for Chemical Genomics
